{"data": "Results gathered from unrelated publications", "target": "Ribosomal protein S6 kinase beta-1 (RPS6KB1, Homo sapiens, UniProt P23443)", "note": "Compare with care: the assays were run in different laboratories."}
{"Structure (SMILES)": "Oc1cccc(-c2nc(N3CCOCC3)c3oc4ncccc4c3n2)c1", "read-out": "cell-free assay", "concentration": "0.5 µM", "endpoint": "remaining signal", "result": "106%"}
{"Structure (SMILES)": "c1ccc(N2CCN(Cc3nc4ccccc4[nH]3)CC2)nc1", "read-out": "binding", "method": "competition with immobilised ligand", "concentration": "1 µM", "endpoint": "remaining binding", "result": "97%"}
{"Structure (SMILES)": "CCCS(=O)(=O)Nc1ccc(F)c(C(=O)c2c[nH]c3ncc(-c4ccc(Cl)cc4)cc23)c1F", "read-out": "enzyme activity", "action": "inhibitor", "concentration": "1 µM", "endpoint": "inhibition", "result": "< 10%"}
{"Structure (SMILES)": "CNCc1ccccc1-c1csc([C@@H](C)Nc2nc(C)nc3cc(OC)c(OC)cc23)c1", "read-out": "cell-free assay", "method": "competition with immobilised ligand", "concentration": "1 µM", "endpoint": "remaining binding", "result": "86%"}
{"Structure (SMILES)": "COc1cc2ncnc(Nc3ccc(Oc4ccccc4)c(C)c3C)c2cc1OC", "read-out": "enzyme activity", "action": "inhibitor", "concentration": "1 µM", "endpoint": "inhibition", "result": "-3%"}
{"Structure (SMILES)": "CC/C(=N\\NC(=O)NCc1cccc(O)c1)c1ccc(O)c(C)c1O", "read-out": "enzyme activity", "action": "inhibitor", "concentration": "0.1 µM", "endpoint": "inhibition", "result": "77.8%"}
{"Structure (SMILES)": "O=C1NC(=O)c2cc(Nc3ccc(F)cc3)c(Nc3ccc(F)cc3)cc21", "read-out": "cell-free assay", "concentration": "0.5 µM", "endpoint": "remaining signal", "result": "95.5%"}
{"Structure (SMILES)": "C=CC(=O)Nc1cc(Nc2nccc(Nc3cc(Cl)c(F)cc3C(C)(C)O)n2)c(OC)cc1N1CC[C@@H](N(C)C)C1", "read-out": "enzyme activity", "action": "inhibitor", "concentration": "1 µM", "endpoint": "inhibition", "result": "-3%"}
{"Structure (SMILES)": "CC(C)c1ccc(NC(=O)c2cccs2)c(-c2nc3ccccc3[nH]c2=O)c1", "read-out": "enzyme activity", "action": "inhibitor", "concentration": "1 µM", "endpoint": "activity vs control", "result": "93%"}
{"Structure (SMILES)": "Cn1cncc1C1=CN(c2ncnc3[nH]cnc23)CCS1", "read-out": "enzyme activity", "action": "inhibitor", "method": "radiometric", "concentration": "50 nM", "endpoint": "inhibition", "result": "14%"}
{"Structure (SMILES)": "N#Cc1ccc(Nc2ccc3[nH]c(=O)[nH]c3c2)c(Cl)c1", "read-out": "cell-free assay", "method": "competition with immobilised ligand", "concentration": "1 µM", "endpoint": "remaining binding", "result": "100%"}
{"Structure (SMILES)": "CN(C)C1CCN(CC#Cc2nn(C3CCCC3)c3nc(NCc4ccccc4)ncc23)C1 (stereo not shown)", "read-out": "enzyme activity", "action": "inhibitor", "method": "FRET", "concentration": "10 µM", "endpoint": "inhibition", "result": "10%"}
{"Structure (SMILES)": "CC(=O)c1c(NS(C)(=O)=O)c2cc(-c3ccc(Cl)cc3)c(-c3ccc(Cl)cc3Cl)nc2n(C)c1=O", "read-out": "cell-free assay", "method": "competition with immobilised ligand", "concentration": "1 µM", "endpoint": "remaining binding", "result": "95%"}
{"Structure (SMILES)": "CCN(CC)CCNC(=O)c1c(C)[nH]c(/C=C2\\C(=O)Nc3ccc(F)cc32)c1C", "read-out": "enzyme activity", "action": "inhibitor", "concentration": "10 µM", "endpoint": "inhibition", "result": "90%"}
{"Structure (SMILES)": "Cc1cc(NC(=O)c2cccc3cc(-c4cccc5[nH]nc(N)c45)ccc23)ccc1F", "read-out": "enzyme activity", "action": "inhibitor", "concentration": "0.1 µM", "endpoint": "activity vs control", "result": "110%"}
{"Structure (SMILES)": "COc1cccc(CNC(=O)c2nc3scc(COCc4ccc(C(=O)O)cc4)c3c(=O)[nH]2)c1", "read-out": "cell-free assay", "method": "competition with immobilised ligand", "concentration": "1 µM", "endpoint": "remaining binding", "result": "96.1%"}
{"Structure (SMILES)": "O=S(=O)(NCCNC/C=C/c1ccc(Br)cc1)c1cccc2cnccc12", "read-out": "cell-free assay", "concentration": "0.5 µM", "endpoint": "remaining signal", "result": "25.6%"}
{"Structure (SMILES)": "CN([C@@H]1CCc2c(CC(=O)O)c3ccccc3n2C1)S(=O)(=O)c1ccc(F)cc1", "read-out": "cell-free assay", "method": "competition with immobilised ligand", "concentration": "1 µM", "endpoint": "remaining binding", "result": "100%"}
{"Structure (SMILES)": "Cc1ccc(C(=O)NCc2ccsc2)cc1C#Cc1cn(C(C)C)c2ncnc(N)c12", "read-out": "enzyme activity", "action": "inhibitor", "concentration": "1 µM", "endpoint": "activity vs control", "result": "92%"}
